Experiments:
[1] = tested on: neural cell adhesion molecule L1; test: L1 immunofluorescence staining, H2O2-stressed SK-N-SH cells; format: cell-based, human; details: 250 μM H2O2, 2 h, in comparison with the control group
In short: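 SK-N-SH cells were seeded at 1 × 10^4 per well, given 250 μM H2O2 for 2 h, then cultured 48 h (peptide arms at 20 μg/mL). Cells were fixed in 4% formaldehyde for 10 min and blocked with 10% donkey serum for 40 min. Anti-L1 mouse monoclonal (1:200) was applied overnight at 4°C, then Alexa 488 secondary (1:500) for 1 h, with DAPI mounting. Confocal L1 intensity was measured.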

[2] = tested on: SK-N-SH human neuroblastoma cells; test: Cell viability assay; format: cell-based; details: 250 μM H2O2, 2 h, in comparison with the vehicle control group
In short: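 SK-N-SH neuroblastoma cells were seeded at 1 × 10^4 per well and exposed to 250 μM H2O2 for 2 h. They were then cultured a further 48 h; peptide arms received 20 μg/mL. CCK-8 reagent was added for 2 h at 37°C, and absorbance was read at 490 nm. Five repeats; mean ± SEM; one-way ANOVA with Bonferroni post-hoc test.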

[3] = tested on: SK-N-SH human neuroblastoma cells; details: previous study; ref Zhang et al., 2017; cited from earlier work
[4] = tested on: mouse cerebellar granule neurons; test: Neurite outgrowth assay, H2O2-stressed cerebellar granule neurons; format: cell-based; details: 250 μM H2O2, 2 h, in comparison with the vehicle control group
In short: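 Primary cerebellar granule neurons from C57BL/6 mice were seeded at 2 × 10^4 cells on poly-D-lysine in Neurobasal A without B-27. They received 250 μM H2O2 for 2 h, then 24 h culture (peptide arms at 20 μg/mL). Cells were fixed in 4% formaldehyde and stained with crystal violet. Neurites at least one soma diameter long and free of cell contact were measured at 40×, about 50 cells per group. Three repeats.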

[5] = tested on: Sambucus nigra lectin; test: Competition ELISA; details: by phage binding and competition ELISA

| Compound | L1 expression after H2O2 alone [1] | survival of SK-N-SH cells after H2O2 alone [2] | cell viability of SK-N-SH cells in response to H2O2 [3] | neurite length after H2O2 alone [4] | affinity to Sambucus nigra lectin [5] |
| --- | --- | --- | --- | --- | --- |
| OO [H2O2] | reduced L1 expression | reduced survival | decreased in a dose- and time-dependent manner | reduced the lengths of neurites |  |
| H-PRHGKKPTNKRK-OH [mimetic peptide] |  |  |  |  | high affinity |

Source: paper PMC7034278 (Neural Regeneration Research, 2019)
